Results taken from ChEMBL document CHEMBL1121546, “Studies on antimicrobial agents. 1. Synthesis and relation between the antimicrobial activities and certain physicochemical properties of some N'-(pyridinoacetyl) fatty acid hydrazides” (1980).

Experiments:
[1] = test system: Aspergillus niger; test: Minimum inhibitory concentration was evaluated in vitro againist P. As. niger 16404; type: functional
How it was run: (§1)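 Compounds in water, 50% Me₂SO–water or 100% Me₂SO. Disk-plate prescreen, with those active at 1000 μg/mL then titrated by autodilution. Fungi were grown in proteose peptone no. 3 maltose at 23 °C for 3-5 days. MIC was read as the lowest drug level showing no turbidity.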

[2] = test system: Candida albicans; test: Minimum inhibitory concentration was evaluated in vitro againist P. Candida albicans 10231; type: functional; how it was run: as §1
[3] = test system: Escherichia coli; test: Minimum inhibitory concentration was evaluated in vitro againist Escherichia coli Vogel; type: functional
How it was run: (§2)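 Compounds dissolved in water, 50% Me₂SO–water or 100% Me₂SO. They were first screened by disk-plate, and those active at 1000 μg/mL went on to the autotitration method using an automatic diluting device. Bacteria were inoculated into tryptose phosphate broth and incubated at 37 °C for 18-20 h. MIC is the lowest drug level giving complete absence of growth (turbidity).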

[4] = test system: Klebsiella pneumoniae; test: Minimum inhibitory concentration was evaluated in vitro againist Klebsiella pneumoniae 39645; type: functional; how it was run: as §2
[5] = test system: Pseudomonas aeruginosa; test: Minimum inhibitory concentration was evaluated in vitro againist P. Ps. aeruginosa MGH-2; type: functional; how it was run: as §2
[6] = test system: Proteus mirabilis; test: Minimum inhibitory concentration was evaluated in vitro againist Proteus mirabilis MGH-1; type: functional; how it was run: as §2
[7] = test system: Proteus vulgaris; test: Minimum inhibitory concentration was evaluated in vitro againist Proteus vulgaris 9920; type: functional; how it was run: as §2
[8] = test system: Staphylococcus aureus; test: Minimum inhibitory concentration was evaluated in vitro againist Staphylococcus aureus Smith.; type: functional; how it was run: as §2
[9] = test system: Streptococcus pyogenes; test: Minimum inhibitory concentration was evaluated in vitro againist P. Streptococcus pyogenes C-203; type: functional; how it was run: as §2
[10] = test system: Trichophyton benhamiae; test: Minimum inhibitory concentration was evaluated in vitro againist P. Trichophyton mentagrophytes 9129; type: functional, Arthroderma benhamiae; how it was run: as §1

| SMILES | MIC [1] | MIC [2] | MIC [3] | MIC [4] | MIC [5] | MIC [6] | MIC [7] | MIC [8] | MIC [9] | MIC [10] |
| --- | --- | --- | --- | --- | --- | --- | --- | --- | --- | --- |
| CCCCCCCCCCCCCCCCCC(=O)NNC(=O)C[n+]1ccccc1 | > 34 µM | > 17 µM | > 69 µM | > 69 µM | > 34 µM | > 69 µM | > 69 µM | > 34 µM | 1.1 µM | > 17 µM |
| CCCCCCCC(=O)NNC(=O)C[n+]1ccccc1 | > 1600 µM | > 1600 µM | > 1600 µM | > 1600 µM | > 1600 µM | > 1600 µM | > 1600 µM | > 1600 µM | 1600 µM | > 1600 µM |
| CCCCCCCCCCCCCC(=O)NNC(=O)C[n+]1ccccc1 | 39 µM | 19.6 µM | > 39 µM | > 79 µM | > 39 µM | > 79 µM | > 79 µM | 19.6 µM | 9.8 µM | 39 µM |
| CCCCCCCCCCCC(=O)NNC(=O)C[n+]1ccccc1 | 170 µM | 170 µM | 340 µM | 680 µM | 340 µM | 1400 µM | 680 µM | 85 µM | 42 µM | 170 µM |
| CCCCCCCC/C=C\CCCCCCCC(=O)NNC(=O)C[n+]1ccccc1 | > 34 µM | > 17 µM | > 69 µM | > 69 µM | > 34 µM | > 69 µM | > 69 µM | > 17 µM | 1.1 µM | > 17 µM |
| CCCCCCCCCC(=O)NNC(=O)C[n+]1ccccc1 | 1500 µM | 730 µM | > 1500 µM | > 1500 µM | > 1500 µM | > 1500 µM | > 1500 µM | 366 µM | 370 µM | 1500 µM |
| CCCCCCCCCCCCCCCC(=O)NNC(=O)C[n+]1ccccc1 | 37 µM | 18 µM | > 37 µM | > 74 µM | > 37 µM | > 74 µM | > 74 µM | 4.6 µM | 9.1 µM | 37 µM |
